In ChEMBL document CHEMBL3351467, “Ligand-free Pd-catalyzed C-N cross-coupling/cyclization strategy: an unprecedented access to 1-thienyl pyrroloquinoxalines for the new approach towards apoptosis” (Eur J Med Chem, 2014):
Calls of active or inactive are those of the source. No cut-off for these calls is given here.

Tests used:
[1] = molecular target: 3',5'-cyclic-AMP phosphodiesterase 4B (Homo sapiens) (UniProt Q07343); assay: Inhibition of recombinant His-tagged PDE4B1 (unknown origin) expressed in Sf9 cells at 30 uM pre-incubated for 15 mins before cAMP substrate addition by luminescence assay
Method in brief: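 PDE4B1 purified in house (10 ng) pre-incubated 15 min with compound or DMSO vehicle. cAMP substrate ([…]) added for 1 h, then reaction stopped and detection reagent applied 10 min in the dark. Luminescence (RLU) read. % inhibition = (RLU vehicle − RLU inhibitor)/RLU vehicle × 100.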

Danio rerio [2] = species on record: Danio rerio; assay: Induction of apoptosis in Zebrafish embryo at 3 to 30 uM incubated for 24 to 48 hrs by acridine orange based fluorescence microscopy; assay type: functional, organism-based
Method in brief: (§1)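 Embryos dechorionated by hand at 24 hpf, 6 per well in two sets, in 0.1% DMSO. Compound added from serially diluted working stocks, kept at 28 °C for 24 h and 48 h. Washed three times in E3, stained 30 min with acridine orange ([…]) in E3, rinsed twice, then examined for apoptosis.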

Danio rerio [3] = species on record: Danio rerio; assay: Induction of apoptosis in Zebrafish embryo at 1 uM incubated for 24 to 48 hrs by acridine orange based fluorescence microscopy; assay type: functional, organism-based; method in brief: as §1
Danio rerio [4] = species on record: Danio rerio; assay: Teratogenicity in Zebrafish embryo at 1 to 30 uM incubated at 28.5 degC until 5 days post fertilization; assay type: ADME, organism-based; settings: in vivo, 120 h
Method in brief: (§2)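 Embryos at 1 dpf dechorionated with 0.5 mg/ml pronase E and washed in E3. Exposed 6 per well to compound serially diluted in E3 with a final 0.1% DMSO, at 28.5 °C until 5 dpf. Embryos then washed, anaesthetised with 0.008% tricaine and scored blind for body shape, somites, notochord, tail, intestine, fins, brain, jaws, heart, liver and swim bladder. Phenobarbital (3 mM) served as positive control.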

Danio rerio [5] = species on record: Danio rerio; assay: Hepatotoxicity in Zebrafish embryo at 1 to 10 uM incubated at 28 degC until 7 days post fertilization; assay type: organism-based; settings: in vivo, 168 h
Method in brief: (§3)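 Larvae at 4 dpf exposed in 24-well plates, 6 per well in 0.1% DMSO, to final 1, 3, 10 and 30 concentrations, incubated at 28 °C until 7 dpf. Washed in E3 and anaesthetised with tricaine. Images scored for liver size, liver degeneration and yolk sac retention as percentages. Amiodarone served as positive control.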

Danio rerio [6] = species on record: Danio rerio; assay: Hepatotoxicity in Zebrafish embryo at 30 uM incubated at 28 degC until 7 days post fertilization; assay type: organism-based; settings: in vivo, 168 h; method in brief: as §3
Danio rerio [7] = species on record: Danio rerio; assay: Toxicity in Zebrafish embryo at 1 to 30 uM; assay type: organism-based; settings: in vivo; method in brief: as §2
Danio rerio [8] = species on record: Danio rerio; assay: Toxicity in Zebrafish embryo assessed as induction of changes in body shape at 1 uM; assay type: organism-based; settings: in vivo; method in brief: as §2
Danio rerio [9] = species on record: Danio rerio; assay: Toxicity in Zebrafish embryo assessed as induction of changes in somites at 1 uM; assay type: organism-based; settings: in vivo; method in brief: as §2
Danio rerio [10] = species on record: Danio rerio; assay: Toxicity in Zebrafish embryo assessed as induction of changes in notochords at 1 uM; assay type: organism-based, Notochord; settings: in vivo; method in brief: as §2
Danio rerio [11] = species on record: Danio rerio; assay: Toxicity in Zebrafish embryo assessed as induction of changes in tail region at 1 uM; assay type: organism-based; settings: in vivo; method in brief: as §2
Danio rerio [12] = species on record: Danio rerio; assay: Toxicity in Zebrafish embryo assessed as induction of changes in fins region at 1 uM; assay type: organism-based; settings: in vivo; method in brief: as §2
Danio rerio [13] = species on record: Danio rerio; assay: Toxicity in Zebrafish embryo assessed as induction of changes in brain region at 1 uM; assay type: organism-based; settings: in vivo; method in brief: as §2
Danio rerio [14] = species on record: Danio rerio; assay: Toxicity in Zebrafish embryo assessed as induction of changes in upper jaw region at 1 uM; assay type: organism-based; settings: in vivo; method in brief: as §2
Danio rerio [15] = species on record: Danio rerio; assay: Toxicity in Zebrafish embryo assessed as induction of changes in heart region at 1 uM; assay type: organism-based; settings: in vivo; method in brief: as §2
Danio rerio [16] = species on record: Danio rerio; assay: Toxicity in Zebrafish embryo assessed as induction of changes in intestine region at 1 uM; assay type: organism-based; settings: in vivo; method in brief: as §2
Danio rerio [17] = species on record: Danio rerio; assay: Toxicity in Zebrafish embryo assessed as induction of changes in lower jaw region at 1 uM; assay type: organism-based; settings: in vivo; method in brief: as §2
Danio rerio [18] = species on record: Danio rerio; assay: Toxicity in Zebrafish embryo assessed as induction of changes in liver region at 1 uM; assay type: organism-based; settings: in vivo; method in brief: as §2
Danio rerio [19] = species on record: Danio rerio; assay: Toxicity in Zebrafish embryo assessed as induction of changes in swim bladder region at 1 uM; assay type: organism-based; settings: in vivo; method in brief: as §2
Danio rerio [20] = species on record: Danio rerio; assay: Induction of apoptosis in Zebrafish embryo incubated for 24 to 48 hrs by acridine orange based fluorescence microscopy; assay type: functional, organism-based; method in brief: as §1
Danio rerio [21] = species on record: Danio rerio; assay: Hepatotoxicity in Zebrafish embryo at 28 degC until 7 days post fertilization; assay type: organism-based; settings: in vivo, 168 h; method in brief: as §3
Danio rerio [22] = species on record: Danio rerio; assay: Teratogenicity in Zebrafish embryo incubated at 28.5 degC until 5 days post fertilization; assay type: ADME, organism-based; settings: in vivo, 120 h; method in brief: as §2
[23] = Therapeutic index, ratio of NOAEL in Zebrafish embryos to apoptotic EC50 in Zebrafish embryos; assay type: organism-based, Danio rerio; settings: read-out: TI
Danio rerio [24] = species on record: Danio rerio; assay: Induction of apoptosis in Zebrafish embryo up to 3 uM incubated for 24 to 48 hrs by acridine orange based fluorescence microscopy; assay type: functional, organism-based; method in brief: as §1
Danio rerio [25] = species on record: Danio rerio; assay: Induction of cell death in Zebrafish embryo at 10 to 30 uM incubated for 24 to 48 hrs by acridine orange based fluorescence microscopy; assay type: functional, organism-based; method in brief: as §1
Danio rerio [26] = species on record: Danio rerio; assay: Teratogenicity in Zebrafish embryo at 10 to 30 uM incubated at 28.5 degC until 5 days post fertilization; assay type: ADME, organism-based; settings: in vivo, 120 h; method in brief: as §2
[27] = Teratogenicity in Zebrafish embryo assessed as live embryo level at 3 uM incubated at 28.5 degC until 5 days post fertilization; assay type: ADME, organism-based, Danio rerio; settings: zebrafish embryos, read-out: Activity
Method in brief: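 Zebrafish embryos collected at 1 dpf, staged, dechorionated with 0.5 mg/ml pronase E and washed in E3 medium. Compound serially diluted in E3 with 0.1% DMSO final. Six embryos per well, exposed at 28.5 °C until 5 dpf, then washed, anaesthetised with 0.008% tricaine and scored for morphology (body shape, somites, notochord, tail, intestine, fins, brain, jaws, heart, liver, swim bladder). Blinded; phenobarbital 3 mM positive control.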

Danio rerio [28] = species on record: Danio rerio; assay: Teratogenicity in Zebrafish embryo assessed as induction of morphological deformities at 3 uM incubated at 28.5 degC until 5 days post fertilization; assay type: organism-based; settings: in vivo, 120 h; method in brief: as §2
Danio rerio [29] = species on record: Danio rerio; assay: Teratogenicity in Zebrafish embryo assessed as live embryo level at 1 uM incubated at 28.5 degC until 5 days post fertilization; assay type: ADME, organism-based; settings: in vivo, 120 h; method in brief: as §2
Danio rerio [30] = species on record: Danio rerio; assay: Teratogenicity in Zebrafish embryo assessed as induction of morphological deformities at swim bladder at 1 uM incubated at 28.5 degC until 5 days post fertilization; assay type: toxicity, organism-based; settings: in vivo, 120 h; method in brief: as §2
Danio rerio [31] = species on record: Danio rerio; assay: Teratogenicity in Zebrafish embryo assessed as induction of morphological deformities at lower jaw at 1 uM incubated at 28.5 degC until 5 days post fertilization; assay type: organism-based; settings: in vivo, 120 h; method in brief: as §2
Danio rerio [32] = species on record: Danio rerio; assay: Hepatotoxicity in Zebrafish embryo at 1 uM incubated at 28 degC until 7 days post fertilization; assay type: organism-based; settings: in vivo, 168 h; method in brief: as §3
Danio rerio [33] = species on record: Danio rerio; assay: Hepatotoxicity in Zebrafish embryo at 3 uM incubated at 28 degC until 7 days post fertilization; assay type: organism-based; settings: in vivo, 168 h; method in brief: as §3
Danio rerio [34] = species on record: Danio rerio; assay: Hepatotoxicity in Zebrafish embryo assessed as induction of embryo mortality at 10 to 30 uM incubated at 28 degC until 7 days post fertilization; assay type: organism-based; settings: in vivo, 168 h
Method in brief: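 Zebrafish embryos at 4 dpf, six per well in 0.1% DMSO, exposed to final compound concentrations of 1, 3, 10 and 30 at 28 °C until 7 dpf. Embryos then washed in E3 medium, anaesthetised with tricaine and imaged; liver size, liver degeneration and yolk sac retention quantified as percentages. Amiodarone served as positive control; evaluation blinded.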

Chain of 3',5'-cyclic-AMP phosphodiesterase 4B (Homo sapiens) (Q07343 whole entry): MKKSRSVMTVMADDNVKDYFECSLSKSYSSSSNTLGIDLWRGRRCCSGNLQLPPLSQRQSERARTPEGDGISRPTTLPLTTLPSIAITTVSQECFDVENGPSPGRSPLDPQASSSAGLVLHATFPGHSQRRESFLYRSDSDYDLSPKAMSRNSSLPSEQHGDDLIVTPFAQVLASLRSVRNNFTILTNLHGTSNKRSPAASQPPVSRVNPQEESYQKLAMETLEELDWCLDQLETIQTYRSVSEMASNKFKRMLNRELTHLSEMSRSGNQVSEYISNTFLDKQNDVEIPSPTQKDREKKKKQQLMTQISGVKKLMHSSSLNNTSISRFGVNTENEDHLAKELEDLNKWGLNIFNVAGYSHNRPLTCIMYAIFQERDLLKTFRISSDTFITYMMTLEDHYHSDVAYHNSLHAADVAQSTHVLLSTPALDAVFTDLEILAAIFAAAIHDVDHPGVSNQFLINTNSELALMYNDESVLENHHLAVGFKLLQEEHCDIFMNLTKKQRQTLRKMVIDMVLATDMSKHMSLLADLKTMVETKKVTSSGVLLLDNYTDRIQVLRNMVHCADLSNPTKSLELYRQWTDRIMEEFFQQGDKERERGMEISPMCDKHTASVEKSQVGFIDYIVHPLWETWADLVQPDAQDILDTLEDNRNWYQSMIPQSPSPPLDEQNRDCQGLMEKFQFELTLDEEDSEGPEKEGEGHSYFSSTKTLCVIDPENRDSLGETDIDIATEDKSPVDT

| Compound | inhibition [1] [%] | MTC (Danio rerio [7]) [µM] | NOAEL (Danio rerio [7]) [µM] | Activity (Danio rerio [8]) | Activity (Danio rerio [9]) | Activity (Danio rerio [10]) | Activity (Danio rerio [11]) | Activity (Danio rerio [12]) | Activity (Danio rerio [13]) | Activity (Danio rerio [14]) | Activity (Danio rerio [15]) | Activity (Danio rerio [16]) | Activity (Danio rerio [17]) | Activity (Danio rerio [18]) | Activity (Danio rerio [19]) | EC50 (Danio rerio [20]) [µM] | NOAEL (Danio rerio [22]) [µM] | selectivity ratio [23] | other results |
| --- | --- | --- | --- | --- | --- | --- | --- | --- | --- | --- | --- | --- | --- | --- | --- | --- | --- | --- | --- |
| CCOC(=O)c1c(-c2ccccc2)csc1-n1c(-c2ccc(C)cc2)cc2nc3ccccc3nc21 | 78 | 1 | 3 | Non-toxic | Non-toxic | Non-toxic | Non-toxic | Non-toxic | Non-toxic | Non-toxic | Non-toxic | Non-toxic | Toxic | Non-toxic | Non-toxic | 1.83 | 3 | 1.64 | Activity (Danio rerio [2]): Active; Activity (Danio rerio [3]): inactive; Activity (Danio rerio [4]): Non-toxic; Activity (Danio rerio [5]): Non-toxic; Activity (Danio rerio [6]): Toxic; NOAEL (Danio rerio [21]): 10 µM |
| CCOC(=O)c1c(-n2c(-c3ccccc3)cc3nccnc32)sc2c1CCC2 | 62 | 1 | < 1 | Non-toxic | Toxic | Non-toxic | Non-toxic | Non-toxic | Non-toxic | Non-toxic | Non-toxic | Non-toxic | Toxic | Toxic | Toxic | 1.73 | 1 | 0.577 | Activity (Danio rerio [24]): Active; Activity (Danio rerio [25]): Active; Activity (Danio rerio [26]): Toxic; survival at 120 h, 3 µM [27]: 50%; Activity (Danio rerio [28]): Toxic; Activity (Danio rerio [29]): Non-toxic; Activity (Danio rerio [30]): Toxic; Activity (Danio rerio [31]): Toxic; Activity (Danio rerio [32]): Non-toxic; Activity (Danio rerio [33]): Toxic; Activity (Danio rerio [34]): Toxic; LD (Danio rerio [7]): 10 µM |
